Most compounds without a hit are left out; they make up all but 1.8% or so of the library.
LMPTP inh: blocks human LMPTP phosphatase. P24666. recombinant LMPTP-A, OMFP fluorogenic substrate, fluorescence intensity. inhibition, % at 20 µM. hit rate 0.22% among 360,000;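 active = compounds that cut the enzyme signal by at least half of the control window in the single-dose screen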
Target sequence (P24666 whole entry, looked up): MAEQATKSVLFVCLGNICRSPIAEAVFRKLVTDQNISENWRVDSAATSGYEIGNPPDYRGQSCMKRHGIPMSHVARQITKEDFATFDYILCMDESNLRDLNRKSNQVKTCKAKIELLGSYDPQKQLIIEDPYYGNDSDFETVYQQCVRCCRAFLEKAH
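test system = LMPTP-A | amount = 0.625 nM LMPTP-A final | reagent = fluorogenic phosphatase substrate OMFP at 400 µM final | incubation = 50 min at room temperature | benchmarks = no-enzyme low control, uninhibited high control | medium = Bis-Tris pH 6.0, DTT, detergent | signal = fluorescence intensity of OMFP turnover product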
DNMT1 block: inhibitors of human DNMT1; DNMT1 molecular beacon, Hinp1I cleavage, fluorescence; inhibition (reported as % activation of signal), % at 10 µM; hit rate 0.83% among 360,000; in the data active = inhibition above about 50%
Scp1 inh: Scp-1 (human) phosphatase inhibition | Q9GZU7 | Recombinant Scp1, phosphopeptide, malachite green phosphate absorbance | inhibition, % at 20 µM | hit rate 0.88% among 340,000;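 active = inhibition above about 50% at 20 µM, limit read from the data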
Target sequence (Q9GZU7 76-261 limits assumed): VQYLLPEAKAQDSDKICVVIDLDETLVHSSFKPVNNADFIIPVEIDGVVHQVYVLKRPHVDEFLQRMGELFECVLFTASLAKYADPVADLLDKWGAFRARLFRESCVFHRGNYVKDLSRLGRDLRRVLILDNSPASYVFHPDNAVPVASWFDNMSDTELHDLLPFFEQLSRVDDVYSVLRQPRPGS
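Times: enzyme reaction 45 min at room temperature, colour 5 min, stabilisation 30 min. Material: SCP-1 catalytic fragment, aa 76-261. Medium: Acidic Tris acetate buffer with magnesium and detergent. Signal: colorimetric free-phosphate detection, absorbance 630 nm. Read-out basis: % inhibition of SCP-1 phosphate liberation. Reagent: Phosphorylated 17-residue peptide substrate.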
STEP block: inhibitors of human striatal-enriched phosphatase STEP | recombinant STEP, OMFP fluorogenic substrate, fluorescence | P54829 | inhibition, % at 20 µM | hit rate 0.25% among 360,000;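 active = inhibition at 20 µM, scaled per plate between control wells, above about 37%, limit read from the data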
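medium = Bis-Tris buffer pH 6.0, 2.5 mM DTT, 0.005% Tween 20 | test system = STEP (striatal-enriched tyrosine phosphatase) enzyme, cell-free | measure = normalized % inhibition | compound dosing = 20 µM, 1% DMSO | also added = 25 µM OMFP | schedule = reaction 20 min, ambient temperature | measured by = fluorescence read at 480 nm ex / 540 nm em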
SUMO1-SIM PPI: alters human SUMO1 binding to SIM partners | AID 602429 | hit rate 0.33% among 360,000 | inhibition, % at 20 µM | SUMO1 binding to a labelled peptide, TR-FRET, 1 h; in the data active = inhibition above about 37%
Target sequence (P63165 whole entry, looked up): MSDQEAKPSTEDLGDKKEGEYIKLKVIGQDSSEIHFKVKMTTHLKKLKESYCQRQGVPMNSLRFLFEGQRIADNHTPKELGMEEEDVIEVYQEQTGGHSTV
Scp-1 conf: confirmation of human Scp-1 phosphatase inhibitors; inhibition, % at 20 µM; AID 540281; recombinant SCP-1 catalytic domain, phosphate release, malachite green absorbance; shares compounds with Scp1 inh; hit rate 61% among 2,500
Scp-1 MG ctr: colorimetric interference in Scp-1 counter-screen | shares compounds with Scp1 inh | Colorimetric interference counterscreen, malachite green absorbance 630 nm | apparent inhibition (interference), % at 20 µM | 2,500 tested, under 10 active;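 note: compounds added after enzyme reaction finished so only phosphate colour detection is probed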
Scp-1 Tm shift: Scp-1 (human) binding by thermal shift. shares compounds with Scp1 inh. Recombinant SCP1, Sypro Orange thermal shift Tm. thermal shift relative to vanadate control, % at 40 µM. hit rate 25% among 1,500;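 active = substances whose mean melting-temperature shift, as a percentage of the reference inhibitor's shift, reaches about 5.3%, limit read from the data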
Hits are given with their value; 0 = inactive; - = no result given.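 Rule for the calls, unless noted: active = inhibition of at least 30% at 20 µM; inactive = the rest.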

SMILES	LMPTP inh	DNMT1 block	Scp1 inh	STEP block	SUMO1-SIM PPI	Scp-1 conf	Scp-1 MG ctr	Scp-1 Tm shift
CCN1C(=O)[C@H]2[C@H]3CN=C(SCC4CC4)N3[C@@](Cc3ccccc3)(C(=O)OC)[C@H]2C1=O	0	0	82	0	0	96	0	0
Cn1c(SCC(=O)N/N=C/C=C\c2ccco2)nc2ccccc21	0	54	84	0	0	62	0	0
COc1cccc(N2[C@@H](CC(=O)O)c3cc(C(F)(F)F)ccc3S2(=O)=O)c1	0	0	104.5	0	0	69.2	0	0
Cc1nn(-c2ccccc2)c(Cl)c1/C=N/NC(=O)c1cccc(S(=O)(=O)N2CCCC2)c1	0	0	94	0	0	0	0	-
O=C(c1ccc(Cn2cnnn2)cc1)N1CCCC(Nc2ccc(F)c(F)c2)C1 (configuration not stated)	0	0	0	0	0	-	-	-
O=C(CNC1CCCCCC1)Nc1ccccc1N1CCCCC1	0	0	90	0	0	0	0	-
C=CCC[C@H](Cc1ccc(F)cc1)C(=O)OC[C@H](Cc1c[nH]c2ccccc12)NC(=O)[C@H](CC=C)CC(=O)N(CCO)Cc1ccccc1	0	0	0	0	0	-	-	-
O=C(NCCN1CCNC1=O)C1CCC(=O)N(CCc2ccccc2)C1 (configuration not stated)	0	0	0	0	0	0	0	-
O=C(Cn1cnc2ccccc21)OCC(=O)N1CCCCC1	0	0	0	0	0	-	-	-
CCc1ccc(C(C)NC(=O)Cn2cnc3c(=O)n(C)c(=O)n(C)c32)cc1 (configuration not stated)	0	0	0	0	0	0	0	-
Cc1ccccc1C(=O)NC1CCSC1=O (configuration not stated)	0	0	64	0	0	0	0	-
O=C(CCOc1ccccc1)Nc1ccc(S(=O)(=O)Nc2ncccn2)cc1	0	0	0	0	0	-	-	-
Cc1cccc2cc(C#N)c(SCC(=O)NCC3CCCO3)nc12 (configuration not stated)	0	0	0	0	0	-	-	-
CN(C)S(=O)(=O)c1ccc(C(=O)NCC[N+]2(C)CCCCCC2)o1	0	0	68	0	0	0	0	-
CN(CC1CCCO1)S(=O)(=O)c1ccc(C(=O)Nc2ccc3c(c2)OCO3)cc1 (configuration not stated)	0	0	0	0	0	-	-	-
N#C/C(=C/c1ccc(OCc2ccc(C(=O)O)cc2)cc1)C(=O)Nc1ccccc1	0	0	71	0	0	82	0	0
C=CCC[C@@H](Cc1ccc(F)cc1)C(=O)OC[C@H](Cc1c[nH]c2ccccc12)NC(=O)[C@@H](CC=C)CC(=O)N[C@@H](CO)Cc1ccccc1	0	0	0	0	0	-	-	-
O=C(N/N=C/c1ccc(OC(=O)c2cccs2)cc1)c1ccc(F)cc1	0	0	70	0	0	64	0	0
O=C1NC(c2ccccc2)=C(c2ccc3ccccc3n2)C(c2ccccc2)N1 (configuration not stated)	0	0	59	0	0	0	0	-
CC(=O)c1ccc(NC(=O)C2CCN(S(=O)(=O)c3cccc4cccnc34)CC2)cc1	0	0	63	0	0	0	0	-
CC(=O)N(c1ccccc1)c1c(F)c(F)c(F)c(F)c1F	0	0	61	0	0	0	0	-
O=C(CC1OC(=O)c2ccccc21)NNC(=O)c1ccc(F)cc1 (configuration not stated)	0	0	0	0	0	0	0	-
CCn1cc(S(=O)(=O)c2ccc(C)cc2)c(=O)c2cc(F)c(N3CCN(C)CC3)cc21	0	0	61	0	0	0	0	-
CCOc1ccc(S(=O)(=O)NCCC(=O)NCc2ccc(OC)c(OC)c2)cc1	0	0	0	0	0	-	-	-
O=C(O)CCSc1nnc(SCC(=O)NC2CCS(=O)(=O)C2)s1 (configuration not stated)	0	0	101.4	0	0	0	0	-
SMILES	LMPTP inh	DNMT1 block	Scp1 inh	STEP block	SUMO1-SIM PPI	Scp-1 conf	Scp-1 MG ctr	Scp-1 Tm shift
Cc1cc(C(=O)OCC(=O)Nc2cccc(S(N)(=O)=O)c2)c2ccccc2n1	0	0	0	0	0	-	-	-
CCOC(=O)c1cnc2nc(NCc3ccc(OCc4ccccc4)cc3)[nH]n2c1=O	0	0	70.5	0	0	91.2	0	0
CCc1cccc(NC(=O)Cc2cn(C)c3ccccc23)c1	0	0	0	0	0	-	-	-
O=C(CCNS(=O)(=O)c1ccc(Br)cc1)N1CCCCCCC1	0	0	0	0	0	-	-	-
COc1ccc([C@@H]2CC(=O)c3c(O)cc(O[C@@H]4O[C@H](CO[C@@H]5O[C@@H](C)[C@H](O)[C@@H](O)[C@H]5O)[C@@H](O)[C@H](O)[C@H]4O)cc3O2)cc1O	0	0	62	0	0	39	0	0
CC(C)Oc1cccc(C(=O)C2CCCN(C(=O)c3ccnn3C)C2)c1 (configuration not stated)	0	0	0	0	0	-	-	-
CC1(C)CC(NCCN2CCN(C3=CC(=C(C#N)C#N)CC(C)(C)C3)CC2)=CC(=C(C#N)C#N)C1	0	0	0	0	0	-	-	-
COc1cc(C(CC(=O)N2CCCC2)c2c(OC)cc(OC)c3ccc(=O)oc23)cc(OC)c1OC (configuration not stated)	0	0	0	0	0	-	-	-
Cc1c(C(=O)O)cccc1-n1c(C)cc(C=O)c1C	0	0	56	0	0	44	0	0
CCOc1ccc(C(=O)N/N=C/c2cc(Cl)ccc2[N+](=O)[O-])cc1	0	0	102.7	0	0	48.1	0	0
Cc1nn(-c2ccccc2)c(C)c1NC(=O)COc1cc(F)ccc1[N+](=O)[O-]	0	0	0	0	0	-	-	-
O=C1CCCN1CCCNC(=S)Nc1ccccc1Cl	0	0	0	0	0	0	0	-
CN(Cc1ccccc1)C(=O)COC(=O)/C=C/c1ccco1	0	0	65	0	0	62	0	0
COc1ccc(CC(=O)Nc2nc(OCCN3CCCC3=O)cnc2-c2cccc(C(F)(F)F)c2)cc1	0	0	-	0	0	-	-	-
Cc1noc(C)c1C(=O)Nc1nnc(-c2ccccc2)s1	0	0	66.9	0	0	0	0	-
CC(=O)Nc1ccc(S(=O)(=O)NCCC(=O)OCC(=O)N2CCN(C(=O)c3ccco3)CC2)cc1	0	0	77	0	0	66	0	5.9
Fc1cccc(Cc2c(C3CCCCC3)nc3ccc(Br)cn23)c1	0	0	-	0	0	-	-	-
O=C(Nc1ccc(Br)cc1)c1cc(-c2cccs2)on1	0	0	0	0	0	-	-	-
CC(COc1ccc(/C=C/c2ccccc2)cc1)[N+](C)(C)C (configuration not stated)	0	0	0	0	0	-	-	-
COCCCN(C(=O)c1cc(-c2ccco2)nc2ccccc12)c1c(N)n(Cc2ccccc2)c(=O)[nH]c1=O	0	0	64	0	0	47	0	5.4
Cc1c(C(=O)O)sc2nc(/C=C/c3cccc(F)c3)[nH]c(=O)c12	0	0	81	0	0	0	0	-
C[C@]12CCC3C(CC=C4C[C@@H](O)CC[C@@]43C)C1CCC2[C@]1(C)CCC(=O)O1 (some centres not stated)	0	0	58.4	0	0	0	0	-
